Test results: ChEMBL document CHEMBL1121469, “Synthesis and biochemical screening of phenylselenium-substituted steroid hormones” (J Med Chem, 1980)

Key:
[1] = target: T1, Mineralocorticoid receptor (Rattus norvegicus) (UniProt P22199); experiment: Binding affinity to Steroid Hormone Receptor was determined using [1,2-3 H]aldosterone as radioligand
T1 sequence (whole entry): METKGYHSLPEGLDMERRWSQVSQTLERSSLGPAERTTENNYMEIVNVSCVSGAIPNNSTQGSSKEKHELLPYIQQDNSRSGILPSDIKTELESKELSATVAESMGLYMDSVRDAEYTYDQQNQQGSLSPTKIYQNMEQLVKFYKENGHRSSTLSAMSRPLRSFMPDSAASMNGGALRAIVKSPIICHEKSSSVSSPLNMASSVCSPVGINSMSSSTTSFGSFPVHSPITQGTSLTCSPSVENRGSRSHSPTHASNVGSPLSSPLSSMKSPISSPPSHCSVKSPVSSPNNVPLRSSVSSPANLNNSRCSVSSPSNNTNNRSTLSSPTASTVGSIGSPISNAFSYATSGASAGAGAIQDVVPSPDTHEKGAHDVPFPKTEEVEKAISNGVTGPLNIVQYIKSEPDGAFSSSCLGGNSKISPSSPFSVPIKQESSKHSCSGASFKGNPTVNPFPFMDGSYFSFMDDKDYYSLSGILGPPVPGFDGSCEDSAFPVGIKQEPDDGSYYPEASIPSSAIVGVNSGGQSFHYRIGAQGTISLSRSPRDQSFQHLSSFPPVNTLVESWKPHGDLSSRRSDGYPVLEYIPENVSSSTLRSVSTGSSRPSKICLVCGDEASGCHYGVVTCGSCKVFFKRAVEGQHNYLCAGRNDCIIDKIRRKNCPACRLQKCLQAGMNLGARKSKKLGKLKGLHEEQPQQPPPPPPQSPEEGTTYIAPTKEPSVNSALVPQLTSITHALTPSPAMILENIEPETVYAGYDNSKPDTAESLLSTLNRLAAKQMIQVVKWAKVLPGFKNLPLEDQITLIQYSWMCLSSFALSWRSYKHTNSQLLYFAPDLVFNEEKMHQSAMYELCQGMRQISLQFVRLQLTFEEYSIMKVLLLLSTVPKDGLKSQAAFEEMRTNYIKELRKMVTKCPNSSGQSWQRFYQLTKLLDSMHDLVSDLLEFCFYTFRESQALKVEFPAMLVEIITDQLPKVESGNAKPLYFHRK
Procedure, shortened: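 Rats were male Sprague–Dawley, 140–160 g, adrenalectomized 4–7 days. Perfused kidney was homogenized 1/3 (w/v) in Krebs-Ringer phosphate buffer. Homogenate was incubated with 2.5 nM [3H]aldosterone for 30 min at 25 °C with 0–2500 nM competitor, then spun at 800g for 10 min at 0 °C. Bound ligand was separated by dextran-coated charcoal. RBA = 100 × ratio of the 50%-displacing concentrations, with aldosterone set at 100.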

[2] = target: T2, Estrogen receptor (Mus musculus) (UniProt O08537+P19785); experiment: Binding affinity to Steroid Hormone Receptor was determined using [6,7-3H]estradiol as radioligand; assay type: protein assay; details: tested as the 3H-labelled form
Procedure, shortened: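 Uteri came from 18-day-old female Swiss mice and were homogenized 1/50 (w/v). Uterine cytosol was labeled with 5 nM [3H]estradiol for 2 h at 0 °C with 0–2500 nM competing steroid. Bound radioactivity was measured after dextran-coated charcoal treatment and an 800g centrifugation. The 50%-inhibition concentrations gave RBA × 100 relative to estradiol (100). Results are means of ≥3 or two experiments.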

[3] = target: T3, Glucocorticoid receptor (Rattus norvegicus) (UniProt P06536); experiment: Relative binding affinity for glucocorticoid receptor of rat liver cytosol, displacement of [3H]dexamethasone over 4 hr at 0C
T3 sequence (whole entry): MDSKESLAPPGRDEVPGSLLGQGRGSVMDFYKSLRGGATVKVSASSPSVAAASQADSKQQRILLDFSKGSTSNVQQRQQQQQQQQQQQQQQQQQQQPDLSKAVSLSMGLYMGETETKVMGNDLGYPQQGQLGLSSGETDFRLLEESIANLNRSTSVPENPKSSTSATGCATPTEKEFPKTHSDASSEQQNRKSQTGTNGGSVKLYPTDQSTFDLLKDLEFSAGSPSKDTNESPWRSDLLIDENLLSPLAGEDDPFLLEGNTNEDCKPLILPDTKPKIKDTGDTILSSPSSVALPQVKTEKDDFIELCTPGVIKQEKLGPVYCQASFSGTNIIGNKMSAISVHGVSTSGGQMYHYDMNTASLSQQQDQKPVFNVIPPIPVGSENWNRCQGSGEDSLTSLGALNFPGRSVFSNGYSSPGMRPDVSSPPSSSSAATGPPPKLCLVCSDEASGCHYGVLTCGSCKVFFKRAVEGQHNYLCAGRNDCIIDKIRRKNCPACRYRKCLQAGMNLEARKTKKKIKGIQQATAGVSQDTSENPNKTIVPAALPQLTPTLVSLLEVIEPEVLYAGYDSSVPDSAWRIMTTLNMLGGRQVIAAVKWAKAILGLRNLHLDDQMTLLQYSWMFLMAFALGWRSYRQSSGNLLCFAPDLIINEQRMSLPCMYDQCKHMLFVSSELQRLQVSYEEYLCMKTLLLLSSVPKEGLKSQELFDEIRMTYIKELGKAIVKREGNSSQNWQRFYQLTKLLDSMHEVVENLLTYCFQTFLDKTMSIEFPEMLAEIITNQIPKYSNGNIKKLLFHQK
Procedure, shortened: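 Rats (male Sprague–Dawley, 140–160 g) adrenalectomized 4–7 days earlier. Perfused liver homogenised 1/10 in Tris-sucrose buffer and spun at 105000g for 60 min at 4 °C. Cytosol incubated with 5 nM [3H]dexamethasone for 4 h at 0 °C with 0–2500 nM competitor. Dextran-charcoal separation used. RBA relative to dexamethasone = 100.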

[4] = target: T1, Mineralocorticoid receptor (Rattus norvegicus); experiment: Relative binding affinity for mineralocorticoid receptor of rat kidney homogenates, displacement of [3H]aldosterone over 30 min at 25 degree C
Procedure, shortened: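 Perfused kidneys from adrenalectomized (4–7 days) male Sprague–Dawley rats homogenised 1/3 in Krebs-Ringer phosphate buffer. Homogenate incubated with 2.5 nM [3H]aldosterone for 30 min at 25 °C with 0–2500 nM competitor, then centrifuged at 800g for 10 min at 0 °C. Bound ligand measured by dextran-charcoal. RBA relative to aldosterone = 100.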

[5] = target: T2, Estrogen receptor (Mus musculus); experiment: Relative binding affinity for Estrogen receptor of mouse uterus cytosol, displacement of [3H]estradiol over 2 hr at 0C; assay type: protein assay
Procedure, shortened: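 Cytosol from uteri of 18-day-old female Swiss mice (homogenised 1/50 w/v), incubated with 5 nM [3H]estradiol for 2 h at 0 °C with 0–2500 nM unlabeled competitor. Bound ligand separated by dextran-coated charcoal, 10 min at 0–4 °C, then centrifuged at 800g. RBA = (50%-displacing concentration of unlabeled estradiol / that of competitor) × 100. Mean of ≥3 experiments or 2 concordant.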

[6] = target: T4, Progesterone receptor (Oryctolagus cuniculus) (UniProt P06186); experiment: Relative binding affinity for Progesterone receptor of rabbit uterus cytosol, displacement of [3H]R5020 over 24 hr at 0C
T4 sequence (whole entry): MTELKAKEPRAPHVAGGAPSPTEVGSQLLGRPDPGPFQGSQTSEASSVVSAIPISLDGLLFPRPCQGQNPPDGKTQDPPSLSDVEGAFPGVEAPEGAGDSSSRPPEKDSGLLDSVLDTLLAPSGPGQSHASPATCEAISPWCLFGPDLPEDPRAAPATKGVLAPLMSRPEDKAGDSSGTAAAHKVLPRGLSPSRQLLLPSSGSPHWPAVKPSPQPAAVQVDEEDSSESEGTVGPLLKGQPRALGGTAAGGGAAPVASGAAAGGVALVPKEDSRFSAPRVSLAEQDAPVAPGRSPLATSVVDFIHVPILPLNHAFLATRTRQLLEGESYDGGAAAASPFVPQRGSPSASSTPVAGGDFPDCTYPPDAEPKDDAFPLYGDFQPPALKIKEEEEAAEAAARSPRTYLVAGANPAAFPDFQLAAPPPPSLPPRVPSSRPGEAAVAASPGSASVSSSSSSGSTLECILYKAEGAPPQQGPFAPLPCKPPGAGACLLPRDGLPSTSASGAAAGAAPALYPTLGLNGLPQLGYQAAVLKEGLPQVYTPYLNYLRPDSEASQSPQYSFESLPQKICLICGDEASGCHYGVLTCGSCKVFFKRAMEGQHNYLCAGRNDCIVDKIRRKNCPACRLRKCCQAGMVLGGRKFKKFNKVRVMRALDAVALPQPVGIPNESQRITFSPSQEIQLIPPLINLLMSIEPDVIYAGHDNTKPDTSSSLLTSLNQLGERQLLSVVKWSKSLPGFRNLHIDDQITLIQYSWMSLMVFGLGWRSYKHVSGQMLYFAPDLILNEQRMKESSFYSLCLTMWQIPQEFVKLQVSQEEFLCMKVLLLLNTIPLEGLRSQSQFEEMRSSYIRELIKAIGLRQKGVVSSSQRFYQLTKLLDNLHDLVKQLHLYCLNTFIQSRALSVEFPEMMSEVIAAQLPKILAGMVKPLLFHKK
Procedure, shortened: (§1)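 Uteri from estrogen-primed female New Zealand rabbits (1 kg, 50–55 days old) homogenised 1/50 in 10 mM Tris-HCl pH 7.4, 0.25 M sucrose. Cytosol spun at 105000g for 60 min at 4 °C, then incubated with 2.5 nM [3H]R 5020 for 24 h at 0 °C with 0–2500 nM competitor. Bound ligand taken by dextran-charcoal. RBA taken relative to progesterone.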

[7] = target: T5, Androgen receptor (Rattus norvegicus) (UniProt P15207); experiment: Relative binding affinity for androgen receptor of rat prostate cytosol, displacement of [3H]R-1881 over 2 hr at 0C
T5 sequence (whole entry): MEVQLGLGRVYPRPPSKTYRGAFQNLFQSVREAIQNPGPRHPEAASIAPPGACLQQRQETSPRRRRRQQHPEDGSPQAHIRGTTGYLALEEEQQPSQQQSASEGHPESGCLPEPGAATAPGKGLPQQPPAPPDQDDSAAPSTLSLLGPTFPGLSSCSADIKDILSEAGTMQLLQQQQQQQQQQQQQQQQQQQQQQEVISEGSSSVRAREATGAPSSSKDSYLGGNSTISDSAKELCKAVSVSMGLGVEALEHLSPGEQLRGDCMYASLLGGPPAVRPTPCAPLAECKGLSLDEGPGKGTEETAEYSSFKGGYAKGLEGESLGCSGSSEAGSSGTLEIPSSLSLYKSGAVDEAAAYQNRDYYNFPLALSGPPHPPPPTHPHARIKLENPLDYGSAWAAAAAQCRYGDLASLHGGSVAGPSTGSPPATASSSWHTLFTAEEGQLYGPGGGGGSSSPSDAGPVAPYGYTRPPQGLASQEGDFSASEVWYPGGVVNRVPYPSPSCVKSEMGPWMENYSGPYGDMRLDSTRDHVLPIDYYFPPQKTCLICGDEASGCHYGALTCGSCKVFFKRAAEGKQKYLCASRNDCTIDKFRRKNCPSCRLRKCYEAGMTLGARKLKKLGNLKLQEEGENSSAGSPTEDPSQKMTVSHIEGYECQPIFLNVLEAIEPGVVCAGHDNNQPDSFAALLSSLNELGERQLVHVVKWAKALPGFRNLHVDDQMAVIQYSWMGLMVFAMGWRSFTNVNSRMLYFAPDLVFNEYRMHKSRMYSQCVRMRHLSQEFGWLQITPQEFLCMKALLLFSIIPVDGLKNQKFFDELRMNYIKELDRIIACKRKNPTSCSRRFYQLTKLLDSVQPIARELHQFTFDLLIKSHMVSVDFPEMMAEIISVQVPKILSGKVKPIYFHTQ
Procedure, shortened: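 Prostate from male Sprague–Dawley rats (140–160 g) castrated 24 h earlier, homogenised 1/5 w/v. Cytosol incubated with 2.5 nM [3H]R 1881 for 2 h at 0 °C with 0–2500 nM competitor. […] by dextran-coated charcoal (10 min, 0–4 °C; 800g). RBA is the ratio of 50%-displacing concentrations × 100, relative to testosterone.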

[8] = target: T5, Androgen receptor (Rattus norvegicus); experiment: Binding affinity to Steroid Hormone Receptor was determined using [6,7-3H] R 1881 as radioligand; details: tested as the 3H-labelled form
Procedure, shortened: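 Prostate was taken from male Sprague–Dawley rats (140–160 g) castrated 24 h before and homogenized 1/5 (w/v). Cytosol was incubated with 2.5 nM [3H]R 1881 for 2 h at 0 °C with 0–2500 nM unlabeled competitor. Free ligand was removed with DCC (0.625% dextran–1.25% charcoal, 10 min, 0–4 °C, 800g spin). RBA is relative to testosterone = 100. Values are means of ≥3 experiments (SEM) or of two.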

[9] = target: T3, Glucocorticoid receptor (Rattus norvegicus)
[10] = target: T4, Progesterone receptor (Oryctolagus cuniculus); experiment: Binding affinity to Steroid Hormone Receptor was determined using [6,7-3H]R5020 as radioligand; procedure, shortened: as §1

T2 sequence (O08537 whole entry, looked up): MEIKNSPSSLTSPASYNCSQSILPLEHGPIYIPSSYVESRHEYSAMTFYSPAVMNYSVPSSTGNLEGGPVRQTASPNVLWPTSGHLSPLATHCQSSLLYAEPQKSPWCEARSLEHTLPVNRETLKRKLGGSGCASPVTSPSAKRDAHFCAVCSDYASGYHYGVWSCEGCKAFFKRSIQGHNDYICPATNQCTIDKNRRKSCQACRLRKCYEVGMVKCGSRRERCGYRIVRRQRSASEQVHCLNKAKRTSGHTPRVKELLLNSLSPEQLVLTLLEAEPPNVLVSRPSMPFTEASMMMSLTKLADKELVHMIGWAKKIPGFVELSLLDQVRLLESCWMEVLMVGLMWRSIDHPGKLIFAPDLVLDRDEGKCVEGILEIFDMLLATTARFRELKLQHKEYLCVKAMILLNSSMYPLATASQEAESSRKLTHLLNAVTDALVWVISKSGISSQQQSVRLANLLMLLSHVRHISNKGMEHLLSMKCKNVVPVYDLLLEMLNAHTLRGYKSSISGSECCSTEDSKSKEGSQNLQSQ
T2 sequence (P19785 whole entry, looked up): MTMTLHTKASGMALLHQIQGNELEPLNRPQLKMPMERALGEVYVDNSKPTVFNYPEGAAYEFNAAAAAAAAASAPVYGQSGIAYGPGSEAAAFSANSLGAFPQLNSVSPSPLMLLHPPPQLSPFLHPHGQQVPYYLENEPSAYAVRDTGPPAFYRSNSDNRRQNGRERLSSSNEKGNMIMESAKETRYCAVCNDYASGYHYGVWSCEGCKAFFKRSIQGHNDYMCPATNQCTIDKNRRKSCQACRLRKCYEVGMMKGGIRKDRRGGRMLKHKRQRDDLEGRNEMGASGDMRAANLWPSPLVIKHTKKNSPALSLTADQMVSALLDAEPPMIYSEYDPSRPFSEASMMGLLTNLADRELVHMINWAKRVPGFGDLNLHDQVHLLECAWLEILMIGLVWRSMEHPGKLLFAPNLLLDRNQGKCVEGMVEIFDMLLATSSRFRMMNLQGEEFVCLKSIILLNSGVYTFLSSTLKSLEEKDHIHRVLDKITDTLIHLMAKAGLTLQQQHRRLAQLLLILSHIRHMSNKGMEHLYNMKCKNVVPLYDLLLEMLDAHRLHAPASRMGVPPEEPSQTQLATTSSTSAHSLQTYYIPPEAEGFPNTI

SMILES	RBA [3]	RBA [4]	RBA [5]	RBA [6]	RBA [7]	also measured
C[C@]12CC[C@@H]3c4ccc(O)cc4CC[C@H]3[C@@H]1CC[C@@H]2O						Specific activity [1]: 50 Ci mM-1
CCC(=O)[C@@]1(C)CC[C@H]2[C@@H]3CCC4=CC(=O)CCC4=C3CCC21C (stereo not given in full)						Specific activity [2]: 57 Ci mM-1
CC12CCC(=O)C=C1CCC1C2CCC2(C)C1C[C@H]([Se]c1ccccc1)C2O (stereo not given in full)	< 0.1	< 0.1	< 0.1	< 0.1	1.9	
CC12CCC(=O)C=C1CCC1C2C2CC3(C(O)O2)C(C(=O)CO)CCC13 (stereo not given)						Specific activity [8]: 53 Ci mM-1
C[C@@H]1C[C@H]2[C@@H]3CCC4=CC(=O)C=C[C@]4(C)[C@@]3(F)[C@@H](O)C[C@]2(C)[C@@]1(O)C(=O)CO						Specific activity [9]: 26 Ci mM-1
CC12CCC(=O)C=C1CCC1C2CCC2(C)C1CC[C@@H]2C(=O)C[Se]c1ccccc1 (stereo not given in full)	0.6	2.1	< 0.1	59	1.7	
CC(=O)[C@@]1([Se]c2ccccc2)CCC2C3CCC4=CC(=O)CCC4(C)C3CCC21C (stereo not given in full)	< 0.1	0.23	< 0.1	2.1	< 0.1	
C[C@]1(O)CC[C@H]2[C@@H]3CCC4=CC(=O)CCC4=C3C=C[C@@]21C						Specific activity [10]: 56 Ci mM-1
CC12CCC(=O)C=C1CCC1C2CCC2(C)C1C[C@@H]([Se]c1ccccc1)C2O (stereo not given in full)	0.23	0.15	< 0.1	0.8	0.33	
